Key:
MDCK = test: Cytotoxicity against MDCK cells assessed as cell viability by MTS assay; assay type: cell-based, Canis lupus familiaris; conditions: dog, mdck
Method in brief: (§1)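 Uninfected cultures were run in parallel with the antiviral assays. Viability was read by colorimetric formazan MTS assay.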

HeLa = test: Cytotoxicity against human HeLa cells assessed as cell viability by MTS assay; assay type: cell-based; conditions: hela; method in brief: as §1
[1] = Cytotoxicity against human HEL cells assessed as altered cell morphology; assay type: cell-based
Method in brief: (§2)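 Uninfected cell cultures run alongside the antiviral assays, exposed to serial compound dilutions and incubated at 37 °C for 2–4 days. Toxicity was scored microscopically and reported as the minimum cytotoxic concentration (MCC), the lowest concentration causing a detectable change in normal cell morphology.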

Bacillus subtilis = test: Antimicrobial activity against Bacillus subtilis after 24 hrs by tube dilution method; assay type: functional
Method in brief: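 Serial dilutions in double-strength nutrient broth (I.P.) with ciprofloxacin as reference, tube dilution, incubated 37 °C for 24 h. MIC is the lowest concentration that inhibited growth.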

Influenza B virus [2] = test: Antiviral activity against Influenza B virus infected in MDCK cells assessed as inhibition of virus induced cytopathicity by visual scoring of CPE; assay type: functional, organism-based
[3] = tested on: Vesicular stomatitis virus; test: Antiviral activity against Vesicular stomatitis virus infected in human HeLa cells assessed as inhibition of virus induced cytopathicity by visual scoring of CPE; assay type: functional, organism-based
Coxsackievirus B4 [4] = test: Antiviral activity against coxsackievirus B4 infected in human HeLa cells assessed as inhibition of virus induced cytopathicity by visual scoring of CPE; assay type: functional, organism-based; conditions: Enterovirus B
Influenza A virus [5] = test: Antiviral activity against Influenza A H3N2 virus subtype infected in MDCK cells assessed as inhibition of virus induced cytopathicity by visual scoring of CPE; assay type: functional, organism-based
Influenza B virus [6] = test: Antiviral activity against Influenza B virus infected in MDCK cells assessed as inhibition of virus induced cytopathicity after 2 to 4 days by MTS assay; assay type: functional, organism-based
[7] = tested on: Respiratory syncytial virus; test: Antiviral activity against Respiratory syncytial virus infected in human HeLa cells assessed as inhibition of virus induced cytopathicity by visual scoring of CPE; assay type: functional, organism-based
Human alphaherpesvirus 1 [8] = test: Antiviral activity against Herpes simplex virus 1 KOS infected in HEL cells assessed as inhibition of virus induced cytopathicity after 2 to 4 days by MTS assay; assay type: functional, organism-based; conditions: Human alphaherpesvirus 1, KOS
Coxsackievirus B4 [9] = test: Antiviral activity against coxsackievirus B4 infected in human HeLa cells assessed as inhibition of virus induced cytopathicity after 2 to 4 days by MTS assay; assay type: functional, organism-based; conditions: Enterovirus B
Human respirovirus 3 = test: Antiviral activity against parainfluenza-3 virus infected in african green monkey Vero cells assessed as inhibition of virus induced cytopathicity after 2 to 4 days by MTS assay; assay type: functional, organism-based; conditions: Human respirovirus 3, Vero
[10] = Cytotoxicity against human HeLa cells assessed as altered cell morphology; assay type: cell-based; method in brief: as §2
Vaccinia virus = test: Antiviral activity against Vaccinia virus infected in HEL cells assessed as inhibition of virus induced cytopathicity after 2 to 4 days by MTS assay; assay type: functional, organism-based; conditions: Orthopoxvirus vaccinia
Candida albicans = test: Antimicrobial activity against Candida albicans after 48 hrs by tube dilution method; assay type: functional
Aspergillus niger = test: Antimicrobial activity against Aspergillus niger after 7 days by tube dilution method; assay type: functional; conditions: 168 h
Sindbis virus = test: Antiviral activity against Sindbis virus infected in african green monkey Vero cells assessed as inhibition of virus induced cytopathicity after 2 to 4 days by MTS assay; assay type: functional, organism-based
Felid alphaherpesvirus 1 = test: Antiviral activity against Feline herpesvirus 1 infected in cat CRFK cells assessed as inhibition of virus induced cytopathicity after 2 to 4 days by MTS assay; assay type: functional, organism-based; conditions: Felid alphaherpesvirus 1, CRFK
Staphylococcus aureus = test: Antimicrobial activity against Staphylococcus aureus after 24 hrs by tube dilution method; assay type: functional
[11] = tested on: Respiratory syncytial virus; test: Antiviral activity against Respiratory syncytial virus infected in human HeLa cells assessed as inhibition of virus induced cytopathicity after 2 to 4 days by MTS assay; assay type: functional, organism-based
Human alphaherpesvirus 2 = test: Antiviral activity against Herpes simplex virus 2 G infected in HEL cells assessed as inhibition of virus induced cytopathicity after 2 to 4 days by MTS assay; assay type: functional, organism-based; conditions: Human alphaherpesvirus 2, strain G
Coxsackievirus B4 [12] = test: Antiviral activity against Coxsackie virus B4 infected in african green monkey Vero cells assessed as inhibition of virus induced cytopathicity after 2 to 4 days by MTS assay; assay type: functional, organism-based; conditions: Enterovirus B
Feline coronavirus = test: Antiviral activity against Feline coronavirus infected in cat CRFK cells assessed as inhibition of virus induced cytopathicity after 2 to 4 days by MTS assay; assay type: functional, organism-based; conditions: Alphacoronavirus 1, CRFK
[13] = Cytotoxicity against cat CRFK cells assessed as cell viability by MTS assay; assay type: cell-based, Felis catus; conditions: crfk; method in brief: as §1
[14] = tested on: Vesicular stomatitis virus; test: Antiviral activity against Vesicular stomatitis virus infected in human HeLa cells assessed as inhibition of virus induced cytopathicity after 2 to 4 days by MTS assay; assay type: functional, organism-based
[15] = tested on: Vesicular stomatitis virus; test: Antiviral activity against Vesicular stomatitis virus infected in HEL cells assessed as inhibition of virus induced cytopathicity after 2 to 4 days by MTS assay; assay type: functional, organism-based
Human alphaherpesvirus 1 [16] = test: Antiviral activity against thymidine kinase deficient acyclovir-resistant Herpes simplex virus 1 KOS infected in HEL cells assessed as inhibition of virus induced cytopathicity after 2 to 4 days by MTS assay; assay type: functional, organism-based; conditions: Human alphaherpesvirus 1, KOS
[17] = Cytotoxicity against african green monkey Vero cells assessed as altered cell morphology; assay type: cell-based; conditions: chlorocebus sabaeus; method in brief: as §2
Escherichia coli = test: Antimicrobial activity against Escherichia coli after 24 hrs by tube dilution method; assay type: functional
[18] = Cytotoxicity against MDCK cells assessed as altered cell morphology; assay type: cell-based, Canis lupus familiaris; conditions: dog; method in brief: as §2
Punta Toro virus = test: Antiviral activity against Punta Toro virus infected in african green monkey Vero cells assessed as inhibition of virus induced cytopathicity after 2 to 4 days by MTS assay; assay type: functional, organism-based
[19] = tested on: Mammalian orthoreovirus 1; test: Antiviral activity against Reovirus 1 virus infected in african green monkey Vero cells assessed as inhibition of virus induced cytopathicity after 2 to 4 days by MTS assay; assay type: functional, organism-based; conditions: Mammalian orthoreovirus 1, Vero
Influenza A virus [20] = test: Antiviral activity against Influenza A H3N2 virus subtype infected in MDCK cells assessed as inhibition of virus induced cytopathicity after 2 to 4 days by MTS assay; assay type: functional, organism-based

CCCCCCCCCCCCCCCC(=O)n1c(-c2ccc(S(=O)(=O)O)cc2)nc2ccccc21
12.5 µg/mL: MBC (Bacillus subtilis) | MBC (Escherichia coli)
6.25 µg/mL: MBC (Staphylococcus aureus)
> 100 µg/mL: CC50 (MDCK) | CC50 (HeLa) | MCC [1] | EC50 (Influenza B virus [2]) | EC50 [3] | EC50 (Coxsackievirus B4 [4]) | EC50 (Influenza A virus [5]) | EC50 (Influenza B virus [6]) | EC50 [7] | EC50 (Human alphaherpesvirus 1 [8]) | EC50 (Coxsackievirus B4 [9]) | EC50 (Human respirovirus 3) | MCC [10] | EC50 (Vaccinia virus) | EC50 (Sindbis virus) | EC50 (Felid alphaherpesvirus 1) | EC50 [11] | EC50 (Human alphaherpesvirus 2) | EC50 (Coxsackievirus B4 [12]) | EC50 (Feline coronavirus) | CC50 [13] | EC50 [14] | EC50 [15] | EC50 (Human alphaherpesvirus 1 [16]) | MCC [17] | MCC [18] | EC50 (Punta Toro virus) | EC50 [19] | EC50 (Influenza A virus [20])
> 50 µg/mL: MFC (Candida albicans) | MFC (Aspergillus niger)

O=C(c1ccccc1)n1c(-c2ccc(S(=O)(=O)O)cc2)nc2ccccc21
12.5 µg/mL: MBC (Staphylococcus aureus)
> 100 µg/mL: CC50 (MDCK) | CC50 (HeLa) | MCC [1] | EC50 (Influenza B virus [2]) | EC50 [3] | EC50 (Coxsackievirus B4 [4]) | EC50 (Influenza A virus [5]) | EC50 (Influenza B virus [6]) | EC50 [7] | EC50 (Human alphaherpesvirus 1 [8]) | EC50 (Coxsackievirus B4 [9]) | EC50 (Human respirovirus 3) | MCC [10] | EC50 (Vaccinia virus) | EC50 (Sindbis virus) | EC50 (Felid alphaherpesvirus 1) | EC50 [11] | EC50 (Human alphaherpesvirus 2) | EC50 (Coxsackievirus B4 [12]) | EC50 (Feline coronavirus) | CC50 [13] | EC50 [14] | EC50 [15] | EC50 (Human alphaherpesvirus 1 [16]) | MCC [17] | MCC [18] | EC50 (Punta Toro virus) | EC50 [19] | EC50 (Influenza A virus [20])
> 50 µg/mL: MBC (Bacillus subtilis) | MFC (Aspergillus niger)
1.56 µg/mL: MBC (Escherichia coli)
50 µg/mL: MFC (Candida albicans)

O=C(c1ccc(Cl)cc1)n1c(-c2ccc(S(=O)(=O)O)cc2)nc2ccccc21
> 100 µg/mL: CC50 (MDCK) | CC50 (HeLa) | MCC [1] | EC50 (Influenza B virus [2]) | EC50 [3] | EC50 (Coxsackievirus B4 [4]) | EC50 (Influenza A virus [5]) | EC50 (Influenza B virus [6]) | EC50 [7] | EC50 (Human alphaherpesvirus 1 [8]) | EC50 (Coxsackievirus B4 [9]) | EC50 (Human respirovirus 3) | MCC [10] | EC50 (Vaccinia virus) | EC50 (Sindbis virus) | EC50 (Felid alphaherpesvirus 1) | EC50 [11] | EC50 (Human alphaherpesvirus 2) | EC50 (Coxsackievirus B4 [12]) | EC50 (Feline coronavirus) | CC50 [13] | EC50 [14] | EC50 [15] | EC50 (Human alphaherpesvirus 1 [16]) | MCC [17] | MCC [18] | EC50 (Punta Toro virus) | EC50 [19] | EC50 (Influenza A virus [20])
25 µg/mL: MBC (Staphylococcus aureus)
1.56 µg/mL: MBC (Escherichia coli)
> 50 µg/mL: MBC (Bacillus subtilis) | MFC (Candida albicans) | MFC (Aspergillus niger)

Cc1ccccc1C(=O)n1c(-c2ccc(S(=O)(=O)O)cc2)nc2ccccc21
> 50 µg/mL: MBC (Bacillus subtilis) | MFC (Aspergillus niger)
> 100 µg/mL: CC50 (MDCK) | CC50 (HeLa) | MCC [1] | EC50 (Influenza B virus [2]) | EC50 [3] | EC50 (Coxsackievirus B4 [4]) | EC50 (Influenza A virus [5]) | EC50 (Influenza B virus [6]) | EC50 [7] | EC50 (Human alphaherpesvirus 1 [8]) | EC50 (Coxsackievirus B4 [9]) | EC50 (Human respirovirus 3) | MCC [10] | EC50 (Vaccinia virus) | EC50 (Sindbis virus) | EC50 (Felid alphaherpesvirus 1) | EC50 [11] | EC50 (Human alphaherpesvirus 2) | EC50 (Coxsackievirus B4 [12]) | EC50 (Feline coronavirus) | CC50 [13] | EC50 [14] | EC50 [15] | EC50 (Human alphaherpesvirus 1 [16]) | MCC [17] | MCC [18] | EC50 (Punta Toro virus) | EC50 [19] | EC50 (Influenza A virus [20])
50 µg/mL: MFC (Candida albicans)
6.25 µg/mL: MBC (Staphylococcus aureus)
3.12 µg/mL: MBC (Escherichia coli)
